From ChEMBL document CHEMBL1125365, “Acyl-CoA:cholesterol O-acyl transferase (ACAT) inhibitors. 1. 2-(Alkylthio)-4,5-diphenyl-1H-imidazoles as potent inhibitors of ACAT” (J Med Chem, 1992)

What was measured:
[1] = system: Rattus norvegicus; experiment: Tested in vivo for anti-hypercholesterolaemic activity in male Sprague-Dawley rat.; format: functional
Procedure, shortened: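 Compound was given at 0.03% w/w in the diet (about 30 mg/kg/day). Basal-diet rats (n = 4) gave a baseline that was subtracted. Plasma cholesterol was measured enzymatically, and the result was expressed as percent change versus undosed controls.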

[2] = target: T1, Sterol O-acyltransferase 1 (Rattus norvegicus) (UniProt O70536); experiment: In vitro acyl coenzyme A:cholesterol acyltransferase (ACAT) activity in rat liver microsome at a concentration of 10 micro g/mL; format: microsomes
T1 sequence (whole entry): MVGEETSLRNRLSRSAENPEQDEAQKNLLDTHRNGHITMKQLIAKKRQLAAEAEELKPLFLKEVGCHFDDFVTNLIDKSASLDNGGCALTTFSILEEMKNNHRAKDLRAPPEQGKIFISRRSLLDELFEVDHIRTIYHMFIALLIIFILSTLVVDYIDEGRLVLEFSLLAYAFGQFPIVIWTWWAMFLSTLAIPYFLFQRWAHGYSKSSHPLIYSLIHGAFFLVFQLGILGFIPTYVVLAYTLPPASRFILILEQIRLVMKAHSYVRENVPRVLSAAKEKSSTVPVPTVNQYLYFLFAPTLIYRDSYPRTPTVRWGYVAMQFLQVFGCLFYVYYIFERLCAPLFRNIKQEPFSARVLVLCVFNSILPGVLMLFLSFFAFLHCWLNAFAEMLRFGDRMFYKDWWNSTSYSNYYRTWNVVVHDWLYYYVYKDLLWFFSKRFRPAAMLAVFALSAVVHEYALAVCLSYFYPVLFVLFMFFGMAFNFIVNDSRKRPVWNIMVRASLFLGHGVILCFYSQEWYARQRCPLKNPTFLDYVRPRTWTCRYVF
Procedure, shortened: (§1)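 Enzyme source was hepatic microsomes from cholesterol-fed rats, 60 μg microsomal protein per reaction, with 90 μM radiolabeled oleoyl-CoA. Cholesterol ester formed was separated by TLC and quantified by scintillation counting. Compounds were tested at a single fixed concentration of 1 or 10 μg/mL, and results were given as percent inhibition of enzyme activity.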

[3] = target: T2, Sterol O-acyltransferase 1 (Rattus norvegicus, UniProt O70536); experiment: Inhibition of acyl coenzyme A:cholesterol acyltransferase (ACAT) activity in rat liver microsome; format: microsomes
T2 sequence (O70536 whole entry): T1 sequence (whole entry)
Procedure, shortened: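 The assay used rat hepatic microsomes from cholesterol-fed animals (60 μg protein) and 90 μM radiolabeled oleoyl-CoA. Cholesterol ester product was resolved by TLC and counted by scintillation. IC50 was the concentration inhibiting 50% of enzyme activity.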

[4] = target: T1, Sterol O-acyltransferase 1 (Rattus norvegicus); experiment: Tested in vitro for acyl coenzyme A:cholesterol acyltransferase (ACAT) activity in rat liver microsome at a concentration of 1 micro g/mL; format: microsomes; procedure, shortened: as §1

SMILES | inhibition [2] [%] | IC50 [3] [nM] | inhibition [4] [%] | Change [1] [%]
CC(O)(CC(=O)[O-])CC(O)CSc1nc(-c2ccccc2)c(-c2ccccc2)[nH]1.[Na+] (configuration not stated) | 66 |  |  | -33
COC(CSc1nc(-c2ccccc2)c(-c2ccccc2)[nH]1)OC | 99 | 580 |  | 
COc1ccc(-c2nc(S)[nH]c2-c2ccc(OC)cc2)cc1 | 42 |  |  | 
CC(O)(CC(=O)OC(C)(C)C)CC(O)CSc1nc(-c2ccc(Cl)cc2)c(-c2ccc(Cl)cc2)[nH]1 (configuration not stated) | 97 | 250 |  | -53
O=C1CCCC(CSc2nc(-c3ccccc3)c(-c3ccccc3)[nH]2)N1 (configuration not stated) |  | 610 | 86 | 
c1ccc(-c2nc(SCC3OCCO3)[nH]c2-c2ccccc2)cc1 |  | 530 | 98 | -29
CCOC(CSc1nc(-c2ccccc2)c(-c2ccccc2)[nH]1)OCC | 99 | 250 |  | -37
c1ccc(-c2nc(SCC3CCCCC3)[nH]c2-c2ccccc2)cc1 |  | 100 | 95 | -92
O=C(O)CCCCCSc1nc(-c2ccccc2Cl)c(-c2ccccc2Cl)[nH]1 | 20 |  |  | 
Clc1cccc(-c2[nH]c(SCC3CCCCO3)nc2-c2ccccc2)c1 (configuration not stated) |  | 560 | 90 | 
O=C1CCC(CSc2nc(-c3ccccc3)c(-c3ccccc3)[nH]2)N1 (configuration not stated) |  | 360 | 87 | 
CC1=CC(=O)OC(CSc2nc(-c3ccccc3Cl)c(-c3ccccc3Cl)[nH]2)C1 (configuration not stated) | 95 | 1700 |  | 
Sc1nc(-c2ccccc2Cl)c(-c2ccccc2Cl)[nH]1 | 27 |  |  | 
Clc1ccc(-c2[nH]c(SCC3CCCCO3)nc2-c2ccccc2)cc1 (configuration not stated) |  |  | 87 | 
Clc1ccccc1-c1[nH]c(SCC2CCCCO2)nc1-c1ccccc1 (configuration not stated) |  |  | 76 | 
CCOC(=O)CC(C)(O)CC(O)CSc1nc(-c2ccccc2)c(-c2ccccc2)[nH]1 (configuration not stated) |  | 280 | 91 | 
C[C@@]1(O)CC(=O)OC(CSc2nc(-c3cccc(Cl)c3)c(-c3cccc(Cl)c3)[nH]2)C1 (some centres not stated) |  | 110 | 93 | 

SMILES | inhibition [2] [%] | IC50 [3] [nM] | inhibition [4] [%] | Change [1] [%]
CC1=CC(=O)OC(CSc2nc(-c3ccc(F)cc3)c(-c3ccc(F)cc3)[nH]2)C1 (configuration not stated) | 96 | 610 |  | 
O=C(O)CCC(O)CSc1nc(-c2ccccc2)c(-c2ccccc2)[nH]1 (configuration not stated) | 76 |  |  | 
CC1=CC(=O)OC(CSc2nc(-c3ccc(Cl)cc3)c(-c3ccc(Cl)cc3)[nH]2)C1 (configuration not stated) |  |  | 77 | 
c1ccc(-c2nc(SCCC3OCCCO3)[nH]c2-c2ccccc2)cc1 |  | 730 | 80 | 
CC(O)(CC(=O)OC(C)(C)C)CC(O)CSc1nc2c3ccccc3c3ccccc3c2[nH]1 (configuration not stated) |  |  | 41 | 
CCOC(CSc1nc(-c2ccco2)c(-c2ccco2)[nH]1)OCC |  |  | 34 | 
CO[C@H]1O[C@H](CSc2nc(-c3ccccc3)c(-c3ccccc3)[nH]2)[C@@H](O)[C@H](O)[C@@H]1O |  |  | 52 | 
CC1=CC(=O)OC(CSc2nc(-c3cccc(Cl)c3)c(-c3cccc(Cl)c3)[nH]2)C1 (configuration not stated) | 98 | 440 |  | 
CC1=CC(=O)OC(CSc2nc(-c3ccc(C)cc3)c(-c3ccc(C)cc3)[nH]2)C1 (configuration not stated) | 97 | 280 |  | 
CCSc1nc(-c2ccccc2)c(-c2ccccc2)[nH]1 | 99 | 770 |  | 
C[C@@]1(O)CC(=O)OC(CSc2nc(-c3ccccc3)c[nH]2)C1 (some centres not stated) | 0 |  |  | 
c1ccc(-c2nc(SCC3OCCCO3)[nH]c2-c2ccccc2)cc1 | 97 | 180 |  | -10
CO[C@H]1C[C@H](O)C[C@@H](CSc2nc(-c3ccccc3)c(-c3ccccc3)[nH]2)O1 |  | 90 | 92 | 
CCOC(CSc1nc(-c2ccccn2)c(-c2ccccn2)[nH]1)OCC | 15 |  |  | 
COc1ccccc1-c1nc(S)[nH]c1-c1ccccc1OC |  |  | 0 | 
COc1cccc(-c2nc(SCC3C[C@](C)(O)CC(=O)O3)[nH]c2-c2cccc(OC)c2)c1 (some centres not stated) | 97 | 570 |  | 

Second part, led by results:

inhibition [2] [%] | IC50 [3] [nM] | inhibition [4] [%] | SMILES | Change [1] [%]
 |  | 29 | COc1ccccc1-c1nc(SC[C@H]2C[C@@](C)(O)CC(=O)O2)[nH]c1-c1ccccc1OC.COc1ccccc1-c1nc(SC[C@H]2C[C@](C)(O)CC(=O)O2)[nH]c1-c1ccccc1OC | 
95 | 1000 |  | C[C@@]1(O)CC(=O)O[C@@H](CSc2nc(-c3ccc(C(F)(F)F)cc3)c(-c3ccc(C(F)(F)F)cc3)[nH]2)C1.C[C@]1(O)CC(=O)O[C@@H](CSc2nc(-c3ccc(C(F)(F)F)cc3)c(-c3ccc(C(F)(F)F)cc3)[nH]2)C1 | 
98 | 180 |  | C[C@@]1(O)CC(=O)OC(CSc2nc(-c3ccc(Cl)cc3)c(-c3ccc(Cl)cc3)[nH]2)C1 (some centres not stated) | -11
78 |  |  | O=C1CCC(CSc2nc(-c3ccccc3)c(-c3ccccc3)[nH]2)O1 (configuration not stated) | 
98 | 140 |  | C[C@]1(O)CC(=O)OC(CSc2nc(-c3ccccc3)c(-c3ccccc3)[nH]2)C1 (some centres not stated) | -35
 | 280 | 89 | CO[C@H]1C[C@@](C)(O)C[C@H](CSc2nc(-c3ccccc3)c(-c3ccccc3)[nH]2)O1 | 
 | 910 | 89 | O=C1CC(O)CC(CSc2nc(-c3ccccc3)c(-c3ccccc3)[nH]2)O1 (configuration not stated) | 
4 |  |  | C[C@@]1(O)CC(=O)O[C@@H](CSc2nc(-c3ccccc3)c(-c3ccccc3)s2)C1.C[C@]1(O)CC(=O)O[C@@H](CSc2nc(-c3ccccc3)c(-c3ccccc3)s2)C1 | 
 |  | 32 | CC(C)(C)c1ccc(-c2nc(SC[C@H]3C[C@@](C)(O)CC(=O)O3)[nH]c2-c2ccc(C(C)(C)C)cc2)cc1.CC(C)(C)c1ccc(-c2nc(SC[C@H]3C[C@](C)(O)CC(=O)O3)[nH]c2-c2ccc(C(C)(C)C)cc2)cc1 | 
 | 82 | 93 | CO[C@@H]1C[C@@](C)(O)C[C@H](CSc2nc(-c3ccccc3)c(-c3ccccc3)[nH]2)O1 | 
99 | 170 |  | Cc1ccc(-c2nc(SC[C@H]3C[C@@](C)(O)CC(=O)O3)[nH]c2-c2ccc(C)cc2)cc1.Cc1ccc(-c2nc(SC[C@H]3C[C@](C)(O)CC(=O)O3)[nH]c2-c2ccc(C)cc2)cc1 | 
32 |  |  | C[C@@]1(O)CC(=O)O[C@@H](CSc2nc(-c3ccccc3)c(-c3ccccc3)n2-c2ccccc2)C1.C[C@]1(O)CC(=O)O[C@@H](CSc2nc(-c3ccccc3)c(-c3ccccc3)n2-c2ccccc2)C1 | 
 | 230 | 90 | CC(C)c1ccc(-c2nc(SC[C@H]3C[C@@](C)(O)CC(=O)O3)[nH]c2-c2ccc(C(C)C)cc2)cc1.CC(C)c1ccc(-c2nc(SC[C@H]3C[C@](C)(O)CC(=O)O3)[nH]c2-c2ccc(C(C)C)cc2)cc1 | 
98 | 200 |  | CC1=CC(=O)OC(CSc2nc(-c3ccccc3)c(-c3ccccc3)[nH]2)C1 (configuration not stated) | 27
95 | 740 |  | O=C1CCCC(CSc2nc(-c3ccccc3)c(-c3ccccc3)[nH]2)O1 (configuration not stated) | 16
96 | 340 |  | COc1ccc(-c2nc(SCC3C[C@@](C)(O)CC(=O)O3)[nH]c2-c2ccc(OC)cc2)cc1 (some centres not stated) | 
13 |  |  | C[C@@]1(O)CC(=O)O[C@@H](CSc2nc(-c3ccccc3)c(-c3ccccc3)o2)C1.C[C@]1(O)CC(=O)O[C@@H](CSc2nc(-c3ccccc3)c(-c3ccccc3)o2)C1 | 
23 |  |  | C[C@@]1(O)CC(=O)O[C@@H](CS(=O)(=O)c2nc(-c3ccccc3)c(-c3ccccc3)[nH]2)C1 | 
 | 160 | 94 | C[C@@]1(O)CC(O)O[C@@H](CSc2nc(-c3ccccc3)c(-c3ccccc3)[nH]2)C1 (some centres not stated) | 
90 | 2600 |  | Cn1c(SC[C@H]2C[C@@](C)(O)CC(=O)O2)nc(-c2ccccc2)c1-c1ccccc1.Cn1c(SC[C@H]2C[C@](C)(O)CC(=O)O2)nc(-c2ccccc2)c1-c1ccccc1 | 
99 | 140 |  | C[C@@]1(O)CC(=O)OC(CSc2nc(-c3ccccc3Cl)c(-c3ccccc3Cl)[nH]2)C1 (some centres not stated) | 
97 | 790 |  | C[C@@]1(O)CC(=O)OC(CSc2nc(-c3ccc(F)cc3)c(-c3ccc(F)cc3)[nH]2)C1 (some centres not stated) | 
 | 290 | 90 | c1ccc(CSc2nc(-c3ccccc3)c(-c3ccccc3)[nH]2)cc1 | 
87 | 420 |  | COc1ccc(-c2nc(SCC3C[C@](C)(O)CC(=O)O3)[nH]c2-c2ccc(OC)cc2)cc1 (some centres not stated) | 
 |  | 12 | C[C@]1(O)CC(=O)OC(CSc2nc(-c3ccccc3)n(-c3ccccc3)n2)C1 (some centres not stated) | 
98 | 170 |  | C[C@@]1(O)CC(=O)OC(CSc2nc(-c3ccccc3)c(-c3ccccc3)[nH]2)C1 (some centres not stated) | -105
